Bioassay records as filed in PubChem BioAssay.
CHRM4 antagonist = antagonists of human muscarinic M4 receptor (CHRM4); P08173; hit rate 0.73% among 360,000; CHO-hM4 cells, ACh EC80, Fluo-8 calcium fluorescence; inhibition, % at 3 µM;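 active means inhibition above its plate's cutoff, the mean inhibition of sample wells plus 3 SD, cut at about 27% in these data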;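 further: 0% = acetylcholine EC80 with DMSO and 100% = DMSO without agonist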
M5 ag = CHRM5 agonism in calcium assay; P08912; CHO-K1 hM5 cells, Fluo-8 calcium fluorescence; 0% DMSO wells, 100% maximal acetylcholine response; activation, % at 3 µM; hit rate 0.19% among 360,000; AID 624037;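 active means activation above the run's mean over test compounds plus 3 SD, cut at about 23% in these data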;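 further: signal is peak over basal fluorescence ratio across the kinetic read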
Target sequence (P08912 whole entry, looked up): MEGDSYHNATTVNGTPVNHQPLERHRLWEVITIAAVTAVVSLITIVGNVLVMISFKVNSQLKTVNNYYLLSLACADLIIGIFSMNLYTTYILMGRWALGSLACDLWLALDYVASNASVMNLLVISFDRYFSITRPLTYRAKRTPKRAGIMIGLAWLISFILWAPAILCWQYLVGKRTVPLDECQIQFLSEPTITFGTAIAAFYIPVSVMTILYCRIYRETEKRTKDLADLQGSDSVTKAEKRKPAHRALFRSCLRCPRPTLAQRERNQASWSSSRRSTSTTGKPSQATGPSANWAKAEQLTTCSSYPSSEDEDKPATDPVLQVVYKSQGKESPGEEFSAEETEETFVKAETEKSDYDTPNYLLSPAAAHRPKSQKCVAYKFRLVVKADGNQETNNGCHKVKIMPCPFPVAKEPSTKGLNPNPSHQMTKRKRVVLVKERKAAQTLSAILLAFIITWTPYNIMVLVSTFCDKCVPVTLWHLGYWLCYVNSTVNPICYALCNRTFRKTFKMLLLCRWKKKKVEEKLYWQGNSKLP
CHRM4 agonist = agonists of human muscarinic M4 receptor (CHRM4) | activation, % at 3 µM | hit rate 0.14% among 360,000 | P08173 | CHO-K1 hM4/Gqi5, Fluo-8 calcium fluorescence; vehicle 0%, full acetylcholine response 100% | AID 624127;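 active means activation above the run mean over all test wells plus 3 SD, cut at about 32% in these data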;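 further: peak over basal fluorescence ratio per well then scaled between controls; 0% = DMSO wells and 100% = acetylcholine at EC100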
M5 PAM = potentiates acetylcholine response at human M5 receptor | CHO-K1 hM5, Fluo-8 calcium, ACh EC20 PAM; 0% = ACh EC20, 100% = ACh EC100 | activation, % at 3 µM | hit rate 0.3% among 360,000;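 active means activation above the run cutoff, the mean activation of all test compounds plus 3 SD, cut at about 18% in these data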
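Assay system: CHO-K1 hM5 cells. Also added: acetylcholine at EC20 concentration, added after compound. Dosing: 3 µM, single dose. Times: compound preincubation 140 s before EC20 acetylcholine addition. Signal: Fluo-8 calcium fluorescence. Measure: % activation relative to EC20 and EC100 ACh responses. Repeats: singlicate, one well per test compound.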
M4 PAM = potentiates acetylcholine response at human M4 receptor; P08173; CHO-K1 hM4/Gqi5, Fluo-8 calcium fluorescence, ACh EC20; 0% = ACh EC20, 100% = maximal ACh; activation, % at 3 µM; hit rate 0.4% among 360,000; AID 624126;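 active means activation above its plate's cutoff, the mean activation of sample wells plus 3 SD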
M5 antag = antagonists of human muscarinic M5 receptor (CHRM5); P08912; CHO-hM5 cells, Fluo-8 calcium fluorescence, ACh EC80; inhibition, % at 3 µM; hit rate 0.59% among 360,000;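 active means inhibition above a per-plate cutoff, the mean of that plate's test compounds plus 3 SD, cut at about 27% in these data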;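 further: 0% = acetylcholine EC80 with DMSO and 100% = DMSO without agonist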
Starred values were filed as active, the others as inactive. In the library only some 1.8% were active in any assay of this set; here they are far more common.

SMILES	CHRM4 antagonist	M5 ag	CHRM4 agonist	M5 PAM	M4 PAM	M5 antag
COc1ccc(N(CC(=O)N2CCOCC2)S(C)(=O)=O)cc1OC	-2.1	4.9	0.5	-1.0	0.1	-1.6
O=C(O)CC1Sc2nnc(COc3ccc(Cl)cc3)n2N=C1c1ccccc1 (stereo unspecified)	5.9	-0.3	0.3	5.5	-4.3	-11.5
OC1(c2cccs2)CN(c2ccc(Br)cc2)C2=[N+]1CCCS2 (stereo unspecified)	27.1*	-20.4	0.4	-28.3	-13.8	19.7
CC(C)C[C@H]1CN(CCCC[C@H]2CNC(=O)C(=O)N2CCc2ccc(O)cc2)C(=O)C(=O)N1CCc1ccc(O)cc1	-7.2	-5.0	0.7	-1.4	6.6	0.1
CCC1=C(OC(=O)N(CC)CC)N2C(=O)OC(=NCCOC)[C@]2(Cc2ccccc2)[C@H]2C1=CC[C@H]1C(=O)NC(=O)[C@H]12	-2.4	6.8	0.9	26.5*	9.3	-89.9
CC1=NN(c2ccccc2)C(=O)/C1=C\C=C1/N(C)c2ccccc2C1(C)C	-3.9	35.8*	24.9	-16.4	-10.2	17.9
OCCN(CC#CC(O)(c1ccccc1)c1ccccc1)CCO	-9.2	-18.8	0.6	-2.6	3.8	7.4
Cc1cccc(C)c1NC(=O)C1CCN(S(C)(=O)=O)CC1	-10.4	-8.1	-0.1	-3.2	1.5	-13.9
CCOc1ccc(S(=O)(=O)N2CCCC(C(=O)NCCN3CCOCC3)C2)cc1Cl (stereo unspecified)	-6.8	-2.5	1.9	1.2	3.8	-2.7
CC1=NN(C(=O)COc2ccc(C)c(C)c2)C(O)(c2ccc(Cl)cc2)C1 (stereo unspecified)	-5.4	-0.3	2.6	4.0	21.8*	2.7
CCOC(CNC(=O)c1ccc2c(c1)ncn2-c1cccc(F)c1)OCC	4.5	-1.0	1.0	-11.2	-3.7	28.3*
Cc1[nH]n(-c2ccccc2)c(=S)c1C=Nc1ccc([N+](=O)[O-])cc1	-3.2	-0.6	-0.1	7.7	6.6	3.9
NC(=O)COC(=O)CC12CC3CC(CC(C3)C1)C2	5.6	-2.3	-0.2	3.3	-3.3	3.7
CC1CCN(C(=O)Cn2c(=O)n(CCCC(=O)NCc3ccco3)c(=O)c3sccc32)CC1	-5.7	-3.0	2.9	-5.4	-1.2	10.2
Cc1ccc(NC(=O)CSc2nnc(NC3CC3)s2)cc1S(=O)(=O)N1CCOCC1	-8.1	0.9	1.5	3.6	10.6	2.5
CC(C)c1ccc(NS(=O)(=O)c2ccc(N3C(=O)CCC3=O)cc2)cc1	10.5	5.8	20.6	-23.3	-50.6	27.1*
O=C(CCSc1ccccn1)c1ccccc1	8.3	-10.8	0.9	-16.1	-0.7	28.0*
COC(=O)c1cnc(N)s1	1.0	2.8	7.9	-14.7	0.6	17.9
CN1CCN(S(=O)(=O)c2ccc(N3CCN(S(=O)(=O)/C=C/c4ccccc4)CC3)nc2)CC1	30.2*	-11.9	1.7	-15.8	-13.6	-6.0
COc1cccc(C(=O)N/N=C2/SCC(=O)N2CCc2ccc(OC)c(OC)c2)c1	7.5	1.8	3.5	-3.3	-4.8	-4.3
Nc1[nH]n2c(=O)c3c(nc2c1N=Nc1ccc(Cl)cc1)CCCC3	-7.9	-1.0	0.1	1.4	9.4	-0.3
CC(=O)c1ccc(S(=O)c2ccccc2)cc1 (stereo unspecified)	-3.2	-4.8	1.8	1.9	33.7*	0.3
O=C(/C=C/c1ccccc1)CC(O)(c1ccccc1)C(F)(F)F (stereo unspecified)	30.9*	-7.0	-2.0	-5.0	-26.7	7.4
COc1cc(C2c3cc4c(cc3C(O)C3COCC23)OCO4)cc(OC)c1OC (stereo unspecified)	-3.8	6.6	0.4	11.7	3.4	14.3
CN(C)C(=O)C(=O)c1cccn1-c1ccccc1C#N	-10.2	-3.5	0.7	-6.4	0.5	10.6
SMILES	CHRM4 antagonist	M5 ag	CHRM4 agonist	M5 PAM	M4 PAM	M5 antag
C=CCC[C@H](Cc1ccc(F)cc1)C(=O)OC[C@@H](C)NC(=O)[C@H](CC=C)CC(=O)NCCO	-2.9	-4.7	1.2	8.2	12.0	4.5
CCN1CCN(C(CNS(=O)(=O)c2ccc(Cl)cc2)c2ccccc2)CC1 (stereo unspecified)	4.3	-9.5	1.9	-15.8	-8.0	28.4*
C[C@H]1CN([C@@H](C)CO)C(=O)c2cc(-c3cccc(C#N)c3)cnc2O[C@H]1CN(C)C(=O)c1ccccn1	4.5	2.4	0.2	-0.1	2.0	-0.9
O=C(Nc1ccncc1)c1ccc(-c2ccccc2)cc1	19.6	5.1	14.4	-28.7	-12.1	33.5*
CS(=O)(=O)N(CC(=O)N1CCCCCC1)c1cccc([N+](=O)[O-])c1	-6.1	-1.9	0.6	18.4*	-4.1	-8.8
C=CCN1C(=O)C2(OCCCO2)c2cc(C)ccc21	0.0	2.3	1.1	20.1*	-2.3	-2.8
CC(=O)c1ccc(OCCCC(=O)Nc2cc(Cl)ccc2-n2cncn2)cc1	-4.5	-2.5	0.9	-0.2	0.3	5.4
COc1ccc(OC)c(S(=O)(=O)N2CCCCCC2)c1	5.6	-5.1	0.0	8.5	10.4	-7.1
O=C1C(=O)N(CCN2CCOCC2)C(c2ccc([N+](=O)[O-])cc2)/C1=C(/O)c1ccc2c(c1)OCO2 (stereo unspecified)	-2.4	-3.0	2.8	4.5	21.7*	1.1
O=C(CNC(=O)c1nc[nH]c1C(=O)N1CCNCC1)OCc1ccccc1	-8.6	6.2	1.4	4.0	8.3	-14.7
CCCCCCCC[n+]1cccc(C(=O)N(CC)CC)c1	-1.2	-8.2	0.7	-1.0	-8.7	-0.8
CCCCC1NC(C(=O)O)CS1 (stereo unspecified)	6.6	1.9	1.2	-1.2	-4.7	4.5
CC1C(=O)N(Cc2cn(CCC3OCCCO3)nn2)CCS(=O)(=O)N1Cc1ccc(-c2ccc(Cl)cc2)cc1 (stereo unspecified)	16.5	3.5	26.6	-8.3	-11.8	9.4
COc1ccc(C(=O)Oc2ccc3oc(=O)sc3c2)cc1	57.6*	0.7	5.2	-0.6	-22.8	8.6
O=C(OCC(=O)N1CCN(C(=O)c2ccco2)CC1)c1ccc(Cl)nc1	9.4	2.8	0.3	1.3	4.3	10.8
O=C1O[C@@H](c2ccccc2)C[C@@H](O)C(=O)CCc2ccccc21	-5.0	3.1	2.0	2.8	7.9	-6.2
Cc1cccc(C(=O)NNS(=O)(=O)c2ccccc2[N+](=O)[O-])c1	-1.9	0.4	1.0	-1.8	27.6*	-6.8
O=C(Nc1ccc(N2CCOCC2)c(S(=O)(=O)Nc2ccccc2Cl)c1)c1ccccc1	11.9	-4.7	12.4	-23.8	-8.9	13.0
CC(C)(C)CC(=O)Nc1cc2c3c(c1)CCC(=O)N3CCC2	0.0	-1.9	1.5	-7.1	-1.5	17.7
COC(=O)c1cc(NC(=O)Cn2c(=O)cnc3ccccc32)cc(C(=O)OC)c1	-9.1	-4.0	1.2	20.2*	3.5	-6.5
Cc1nn(C(C)C(=O)NCCc2ccco2)c(=O)c2nn(-c3ccccc3)c(C)c12 (stereo unspecified)	16.8	-0.5	15.4	23.5*	50.7*	20.5
CCCCCCCC1CC(=O)C=C(C)C1C(=O)OCC (stereo unspecified)	-0.6	-3.9	-0.6	-4.2	11.7*	14.1
